Experimental data reported in the EternaBench riboswitch data.

Test system: MS2 coat protein
Test: apparent Kd, MS2 coat protein; higher = weaker binding; RNA-MaP array
Summary of the method: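 Incubations were done at room temperature with fluorescently labeled MS2 coat protein at 1.5 nM to 3 μM and designed RNAs transcribed on an Illumina sequencing chip from sequenced DNA templates, with or without input ligand. Apparent Kd is the median of binding curves fitted for each cluster. Designs with fewer than 10 measured clusters were excluded.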

[1] = designed as: OFF switch for flavin mononucleotide, no ligand
[2] = ligand present: flavin mononucleotide, designed as: OFF switch for flavin mononucleotide
[3] = designed as: ON switch for flavin mononucleotide, no ligand
[4] = ligand present: flavin mononucleotide, designed as: ON switch for flavin mononucleotide
[5] = designed as: ON switch for tryptophan, no ligand
[6] = ligand present: tryptophan, designed as: ON switch for tryptophan
[7] = designed as: ON switch for theophylline, no ligand
[8] = ligand present: theophylline, designed as: ON switch for theophylline

## CGUUAAGGCGAGAAGGUGCCGUCCAACAUGAGGAUCACCCAUGUCGGUCGGUGAAUCAAGAGACGCAAGGAUAUCGACAUUAAC
[1]
  apparent Kd: 3.01 nM
[2]
  apparent Kd: 3.46 nM

## CGUAUAGCAGGAUAUACAUGAGGAUCACCCAUGUUUUUCGUUGUGUGGUGCCAAGCGUGUAGAAGGGCUUCCUC
[1]
  apparent Kd: 52.4 nM
[2]
  apparent Kd: 56.8 nM

## GUCUCACAGAUAGGAUAUGGUUUUCACAUGAGGAUCACCCAUGUAAAUCCUAAAGUAAGUGGAGGCCAGAAGGAUCCGGUACAG
[1]
  apparent Kd: 32.2 nM
[2]
  apparent Kd: 35.1 nM

## AGUUCUGGAGGAUAUACAUCCUCAAUGUCCAACCUGCGGAUACAUGAGGAUCACCCAUGUAGAAGGCCACACAA
[1]
  apparent Kd: 6.53 nM
[2]
  apparent Kd: 9.75 nM

## GCGUGGUAAGGAUAUGUGUACGUCCGGUAGUAUAGCGUACAACAGAAGGUACAUGAGGAUCACCCAUGUGUCCG
[1]
  apparent Kd: 7.03 nM
[2]
  apparent Kd: 7.94 nM

## GCUACACAGGACCGUACUAAGGAUUCGCCUCGAGGACCGGUACGGCCGCCACUCGUUGCGCGACAUGAGGAUCACCCAUGUGUUC
Designed as: OFF switch for tryptophan, no ligand
  apparent Kd: 46 nM
Ligand present: tryptophan, designed as: OFF switch for tryptophan
  apparent Kd: 36.7 nM

## AAUGAGGCCUCUCAACAUGAGGAUCACCCAUGUAACGGAACAAAGGAUAUGGUCCAACUACUAACCCAGAAGGUUGUGACAGAA
[3]
  apparent Kd: 49.1 nM
[4]
  apparent Kd: 40.6 nM

## CUGUGCGAACAGAAGGUGGCGUGUUAUCGGGACCAAGGAUAUGUUUACUAUUGUGACAAUUCACAUGAGGAUCACCCAUGUACA
[1]
  apparent Kd: 21.7 nM
[2]
  apparent Kd: 15.3 nM

## UUGGUUGCAUAGAAGGUGAGAUAGGAUCUACAUGAGGAUCACCCAUGUGUUAUCCCAAUUAGAAUCAAGGAUAUAUUGGCUUAU
[3]
  apparent Kd: 19.1 nM
[4]
  apparent Kd: 15.7 nM

## CUUAGGUGAGGAUAUCCUGAAUGGGUCGCUACCAGCCGUUCGGAGAAGGCACAUGAGGAUCACCCAUGUUUUGA
[1]
  apparent Kd: 34.6 nM
[2]
  apparent Kd: 25.5 nM

## AUUCAAAUAACAGGAUAUGACAUAAACUACGAAUCAGAAGGGUUACAUAAAUCAACAUGAGGAUCACCCAUGUAUACUCCACAA
[3]
  apparent Kd: 17.5 nM
[4]
  apparent Kd: 11.7 nM

## AGACCAUCCUUAGGAUAUGGCUAUCUUAUCAAGCCAGAAGGAAGGGCCUCAUCUAACAUGAGGAUCACCCAUGUGCGCAAGUUU
[1]
  apparent Kd: 81.3 nM
[2]
  apparent Kd: 51.9 nM

## UUAGCACAUGAGGAUCACCCAUGUCAGGAUAUACGGAAUGUCCUCUACAGGGCGCGCUGUAGAAGGGACCGGGC
[1]
  apparent Kd: 9.53 nM
[2]
  apparent Kd: 9.76 nM

## CUAAAUUACGCGUAGGAUAUAUUAAAGACUACAUGAGGAUCACCCAUGUCACUUAAACCACGAGAAUAGAAGGACGUAGAAAGAGA
[3]
  apparent Kd: 8.77 nM
[4]
  apparent Kd: 9.06 nM

## UAUUGAAUCCUCCCGACAUGAGGAUCACCCAUGUUACCUGCGCAGGAUAUCGUAUGUAUACCCGGCGAGAAGGGCGCUAGCGAG
[1]
  apparent Kd: 213 nM
[2]
  apparent Kd: 160 nM

## GAUACGCAGUCGGCCGCCACUUGCUAAGGUGACAAACCAAAACAUGAGGAUCACCCAUGUCUGAUAAGGACCGGGACCACCAUGG
[5]
  apparent Kd: 79.5 nM
[6]
  apparent Kd: 81.1 nM

## CCUAACUGCGAGAAGGUACAGCGAUAGUGACUGUAAGGAUAUCGGGCGGUGCAUAUCUUAGUAAUACAUGAGGAUCACCCAUGU
[1]
  apparent Kd: 8.7 nM
[2]
  apparent Kd: 6.82 nM

## UUAUAUCUUUAGGAUAUGCUGUGUCGGCAACUAGCAGAAGGAAAGACAUGAGGAUCACCCAUGUUGGUGCGUUC
[1]
  apparent Kd: 58.8 nM
[2]
  apparent Kd: 249 nM

## GCGGGACUGUAGAAGGGUUAUCCUUAAGGUCUGAUCACAUGAGGAUCACCCAUGUAACGGGUGGAACAGGAUAUACCAGAUCGC
[1]
  apparent Kd: 42 nM
[2]
  apparent Kd: 48.4 nM

## UUGCUCCAUCAGAAGGUCUACGCACAUGAGGAUCACCCAUGUUCUGGAAUCAUCUUGUGUGCCAAGAAGGAUAUGACUUCAAGU
[1]
  apparent Kd: 545 nM
[2]
  apparent Kd: 363 nM

## GGGCGUGGAGUAGGAUAUCCUGUAUACAUGAGGAUCACCCAUGUACAUAUCUAGUAUUACCGUUUGGAGAAGGACUGUUGGGCU
[3]
  apparent Kd: 11.5 nM
[4]
  apparent Kd: 9.71 nM

## UAGAGGACGGGAGGAUAUUCAGGUACAUCAGCCGAAGGCACACAUGAGGAUCACCCAUGUGGGUCGAAGAAGGCCCAGUUGACG
[3]
  apparent Kd: 5.37 nM
[4]
  apparent Kd: 4.67 nM

## AUUGGAGACUGGUACAUGAGGAUCACCCAUGUUAAUAACAGUAGAAGGCCCGCGGUUAGAAGAUGGGAGGAUAUACACGUGGGU
[1]
  apparent Kd: 10.4 nM
[2]
  apparent Kd: 17.8 nM

## ACCUCGUAAGGAUAUAGAUGCCCGUACACAACAACAGAACUCUAGAAGGUACAUGAGGAUCACCCAUGUUGAUG
[1]
  apparent Kd: 21.5 nM
[2]
  apparent Kd: 20.9 nM

## UACGUGGAUGCGGCCGCCACUGCUCUGAGCGAGUUGCUCUAUGGACAUGAGGAUCACCCAUGUCACAGGACCGGGCACGCUUUAA
[5]
  apparent Kd: 10.4 nM
[6]
  apparent Kd: 9.67 nM

## ACAACUCUCACAGGAUAUUGACAUGAGGAUCACCCAUGUAAUCCAGGGCGAACAUAGGACUGACACAAGAAGGGUGACACCAUC
[3]
  apparent Kd: 20.1 nM
[4]
  apparent Kd: 16.1 nM

## ACACCUAUAGUGAGGAUAUAGAUCGAAACAAUCGACAAGAAGGCACAUGAGGAUCACCCAUGUAAGGCGCAAAU
[1]
  apparent Kd: 6.55 nM
[2]
  apparent Kd: 5.97 nM

## UCGAUCAUGUAGAAGGCAUCAGAAACUGGGUGAUGAGGAUAUACGUUAAGACAUGAGGAUCACCCAUGUAAGCAUUGCAAACAC
[3]
  apparent Kd: 116 nM
[4]
  apparent Kd: 86.2 nM

## UUUAGUAUCUUAGAUACCAGUUUUGGGUGCUGAACGUCUCACAUGAGGAUCACCCAUGUAAACCCUUGGCAGCUACAUACGUAAA
Designed as: OFF switch for theophylline, no ligand
  apparent Kd: 45.5 nM
Ligand present: theophylline, designed as: OFF switch for theophylline
  apparent Kd: 136 nM

## GCAUCAUGAACGGCCGCCACUAAGGAAUGAGCGGCUCUUGCGAUACAUGAGGAUCACCCAUGUCUUAGGACCGGGUUCAUUGUCA
[5]
  apparent Kd: 234 nM
[6]
  apparent Kd: 127 nM

## CCAUGCGUUGAGAAGGUGCUCGGGAAUCCACAUGAGGAUCACCCAUGUUGACUAGUAAGGCAUCGCAAGGAUAUCAGCUAUCUC
[1]
  apparent Kd: 28.8 nM
[2]
  apparent Kd: 25.3 nM

## CGUCGAUAACCACAUGAGGAUCACCCAUGUAAUGUGGUGUGGAGAAGGUCGUGCUAGUUCUAUACGAAGGAUAUCCACGAAUCU
[1]
  apparent Kd: 124 nM
[2]
  apparent Kd: 98.3 nM

## UAGCAAUGCGAAGGAUAUGUCGCCCUCCCAAGGACAGAAGGUCGGAACUGUUUACAUGAGGAUCACCCAUGUGGUAAUUAACAA
[3]
  apparent Kd: 21.8 nM
[4]
  apparent Kd: 15.6 nM

## UGGUUUGUCCAUACAUGAGGAUCACCCAUGUAACACUGGCCCAGAAGGCGAAAAUGGCAGCCAGUCGAGGAUAUGGGCUGUAUG
[3]
  apparent Kd: 59.7 nM
[4]
  apparent Kd: 26.6 nM

## CGGGACAUGAGGAUCACCCAUGUACGAUCCCGAGGACCGGUACGGCCGCCACUCGCUAGCGUUGAGUCGCGACUUUCAUAACUAA
[5]
  apparent Kd: 74.4 nM
[6]
  apparent Kd: 43.3 nM

## UCUUUCUUUAAAGAACACAUGAGGAUCACCCAUGUUCAAGGGCAGGAUAUGAGUAUCUGUUCGGAUCAGAAGGGCCCAACAGGU
[3]
  apparent Kd: 36 nM
[4]
  apparent Kd: 29.5 nM

## GCUUCACAUGAGGAUCACCCAUGUCCGGAUACCAGCUCUCCAGACAGCCCUUGGCAGCCGAGCGCCCGAUUAUAUACCCUAGGAG
[7]
  apparent Kd: 22 nM
[8]
  apparent Kd: 29.9 nM

## UGAAAACCGUCAUAAACAAACAUGAGGAUCACCCAUGUAGCUAAGGAUAUUGACAAACAAAGACUCAAGAAGGUAGAACCUACA
[1]
  apparent Kd: 7.99 nM
[2]
  apparent Kd: 7.26 nM

## CGUCAACAUGAGGAUCACCCAUGUUUCGAUACCAGUGACCCUCUCCACCCUUGGCAGCGAGCGCCCGCGCCUGAUAAAUCUUCUA
[7]
  apparent Kd: 12.1 nM
[8]
  apparent Kd: 14.2 nM

## CUAAGAGUUACGGCCGCCACUAGUUGGGAUCCGCCCGUAAAAUCACAUGAGGAUCACCCAUGUCCUAGGACCGGGUAAUCGCAUU
[5]
  apparent Kd: 265 nM
[6]
  apparent Kd: 142 nM

## AAAUCUAACGAGAAGGGAGUGGCCGGCCACUUAGCAGACAUGAGGAUCACCCAUGUGAAGAUCACUCAGGAUAUCGAUAAUCCA
[3]
  apparent Kd: 24.9 nM
[4]
  apparent Kd: 22.7 nM

## GGCGAGACCCAGAAGGUUCGUCCGGAUCCGCGAUAAUACAUGAGGAUCACCCAUGUAAGACCGGGAAAGGAUAUGGGAACAGCG
[3]
  apparent Kd: 6.54 nM
[4]
  apparent Kd: 6.02 nM

## CCUCCUUGUACGGCCGCCACUGCAUCUCUGGAUACUCCGAUAAUACAUGAGGAUCACCCAUGUUACAGGACCGGGUAUAUAUUAC
[5]
  apparent Kd: 15 nM
[6]
  apparent Kd: 16 nM

## AGCACAAUAGGAUAUACAUGAGGAUCACCCAUGUAGAAAUUUGGUACCCGGGUGUCUUGUAGAAGGAUAGAAGA
[1]
  apparent Kd: 16.4 nM
[2]
  apparent Kd: 15.1 nM

## GCCUAGGGUCAAGGAUAUCACCCAGUGGUCCGUACAUGAGGAUCACCCAUGUCACCGGGAACGGGUGAGAAGGUGAAAAGUCGA
[3]
  apparent Kd: 13.9 nM
[4]
  apparent Kd: 9.93 nM

## CAUUCCAAGGCGGAGGAUAUUCGGAUCGCCACAUGAGGAUCACCCAUGUACGAGUAGUCUGCAACGAAGAAGGCCGUACGUCACCA
[3]
  apparent Kd: 10.5 nM
[4]
  apparent Kd: 6.57 nM

## CCAACCUGUCGAGCACCAUAACAUGAGGAUCACCCAUGUAUCAGAAGGUGUGUGAGUAAGGAAGACAAGGAUAUGACUCGACGC
[3]
  apparent Kd: 16.9 nM
[4]
  apparent Kd: 12.7 nM
